From ChEMBL document CHEMBL1765023, “Acetyl analogs of combretastatin A-4: synthesis and biological studies” (Bioorg Med Chem, 2011)
pIC50: −log10 of the molar value.

What was measured:
SK-MEL-2 = experiment: Growth inhibition of human SK-MEL-2 cells after 48 hrs by sulforhodamine B assay; assay type: functional; details: SK-MEL-2, 48 h
Method in brief: (§1)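 NCI 60 human cancer cell line screen run at the National Cancer Institute. Cells had 48 h continuous exposure, and proliferation was read by sulforhodamine B staining. GI50 (50% growth inhibition) was taken from dose–response curves.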

SN12C = experiment: Growth inhibition of human SN12C cells after 48 hrs by sulforhodamine B assay; assay type: functional
Method in brief: (§2)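 Tested in the NCI 60 human cancer cell line panel. Cells were exposed continuously for 48 h and proliferation was read by sulforhodamine B staining. GI50 (concentration for 50% growth inhibition), TGI (total growth inhibition) and LC50 were taken from dose–response curves.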

SR = experiment: Growth inhibition of human SR cells after 48 hrs by sulforhodamine B assay; assay type: functional; method in brief: as §2
Mus musculus [1] = experiment: Toxicity in DBA2 mouse assessed as change in white blood count at 75 mg/kg, ip QD administered on alternate days for 17 days measured on day 23 relative to control; assay type: organism-based; design: dose 75 mg/kg, route intraperitoneal; details: in vivo, 408 h
Method in brief: (§3)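 Healthy female DBA2 mice, 5–7 weeks old, five per group, received 75 mg/kg ip on days 1, 5, 9, 13 and 17. Vehicle was PET (PEG400/ethanol/Tween 80, 6:3:1), 5% glucose and DMSO, with final ethanol 15% and DMSO 10%. Controls received 100 µL vehicle. Body weight was measured every other day. At sacrifice on day 23, blood counts (hematocrit, WBC, granulocytes, platelets) and liver, kidney and spleen appearance and weight were assessed.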

UACC-257 = experiment: Growth inhibition of human UACC257 cells after 48 hrs by sulforhodamine B assay; assay type: functional; details: UACC-257, 48 h; method in brief: as §2
BT-549 = experiment: Growth inhibition of human BT549 cells after 48 hrs by sulforhodamine B assay; assay type: functional; details: BT-549, 48 h; method in brief: as §1
[2] = Ratio of EC50 for microtubule depolymerization in […] cells to IC50 for human MDA-MB-435 cells
Mus musculus [3] = experiment: Toxicity in DBA2 mouse assessed as change in color, weight and size in liver at 75 mg/kg, ip QD administered on alternate days for 17 days measured on day 23 relative to control; assay type: organism-based; design: dose 75 mg/kg, route intraperitoneal; details: in vivo, 408 h; method in brief: as §3
L1210 = experiment: Cytotoxicity against mouse L1210 cells by MTT assay; assay type: functional, cell-based
SNB-19 = experiment: Growth inhibition of human SNB19 cells after 48 hrs by sulforhodamine B assay; assay type: functional; details: SNB-19, 48 h; method in brief: as §2
M14 = experiment: Growth inhibition of human M14 cells after 48 hrs by sulforhodamine B assay; assay type: functional; details: M14, 48 h; method in brief: as §1
B16 = experiment: Cytotoxicity against mouse B16 cells by MTT assay; assay type: functional, cell-based
NCI-H226 = experiment: Growth inhibition of human NCI-H226 cells after 48 hrs by sulforhodamine B assay; assay type: functional; details: NCI-H226, 48 h; method in brief: as §1
DU-145 = experiment: Growth inhibition of human DU145 cells after 48 hrs by sulforhodamine B assay; assay type: functional; details: DU-145, 48 h; method in brief: as §1
SNB-75 = experiment: Growth inhibition of human SNB75 cells after 48 hrs by sulforhodamine B assay; assay type: functional; details: SNB-75, 48 h; method in brief: as §2
SK-MEL-28 = experiment: Growth inhibition of human SK-MEL-28 cells after 48 hrs by sulforhodamine B assay; assay type: functional; details: SK-MEL-28, 48 h; method in brief: as §1
HT-29 = experiment: Growth inhibition of human HT-29 cells after 48 hrs by sulforhodamine B assay; assay type: functional; details: HT-29, 48 h; method in brief: as §1
SF-295 = experiment: Growth inhibition of human SF295 cells after 48 hrs by sulforhodamine B assay; assay type: functional; details: SF-295, 48 h; method in brief: as §1
COLO 205 = experiment: Growth inhibition of human COLO205 cells after 48 hrs by sulforhodamine B assay; assay type: functional; details: COLO 205, 48 h; method in brief: as §1
K562 = experiment: Growth inhibition of human K562 cells after 48 hrs by sulforhodamine B assay; assay type: functional; details: K562, 48 h; method in brief: as §1
[4] = Growth inhibition of human […] cells after 48 hrs by sulforhodamine B assay; assay type: functional; method in brief: as §1
LOX IMVI = experiment: Growth inhibition of human LOXIMVI cells after 48 hrs by sulforhodamine B assay; assay type: functional; method in brief: as §1
MCF7 = experiment: Growth inhibition of human MCF7 cells after 48 hrs by sulforhodamine B assay; assay type: functional; details: MCF7, 48 h; method in brief: as §1
[5] = Growth inhibition of human NCI-ADR-RES cells after 48 hrs by sulforhodamine B assay; assay type: functional; method in brief: as §1
HOP-92 = experiment: Growth inhibition of human HOP92 cells after 48 hrs by sulforhodamine B assay; assay type: functional; details: HOP-92, 48 h; method in brief: as §1
OVCAR-5 = experiment: Growth inhibition of human OVCAR5 cells after 48 hrs by sulforhodamine B assay; assay type: functional; details: OVCAR-5, 48 h; method in brief: as §1
MDA-MB-435 = experiment: Growth inhibition of human MDA-MB-435 cells after 48 hrs by sulforhodamine B assay; assay type: functional; details: MDA-MB-435, 48 h; method in brief: as §1
HL-60(TB) = experiment: Growth inhibition of human HL-60(TB) cells after 48 hrs by sulforhodamine B assay; assay type: functional; details: HL-60, 48 h
Method in brief: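 NCI 60 human cancer cell line panel, tested at the National Cancer Institute. Continuous 48 h drug exposure, with proliferation read by sulforhodamine B staining. Dose–response curves gave GI50 (concentration inhibiting growth by 50%), TGI (total growth inhibition) and LC50.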

[6] = Growth inhibition of human Hs 578T cells after 48 hrs by sulforhodamine B assay; assay type: functional; method in brief: as §1
RXF 393 = experiment: Growth inhibition of human RXF393 cells after 48 hrs by sulforhodamine B assay; assay type: functional; details: RXF 393, 48 h; method in brief: as §1
HCT-116 = experiment: Growth inhibition of human HCT116 cells after 48 hrs by sulforhodamine B assay; assay type: functional; details: HCT-116, 48 h; method in brief: as §1
MDA-MB-468 = experiment: Growth inhibition of human MDA-MB-468 cells after 48 hrs by sulforhodamine B assay; assay type: functional; details: MDA-MB-468, 48 h; method in brief: as §1
EKVX = experiment: Growth inhibition of human EKVX cells after 48 hrs by sulforhodamine B assay; assay type: functional; method in brief: as §1
HOP-62 = experiment: Growth inhibition of human HOP62 cells after 48 hrs by sulforhodamine B assay; assay type: functional; details: HOP-62, 48 h; method in brief: as §1
OVCAR-8 = experiment: Growth inhibition of human OVCAR8 cells after 48 hrs by sulforhodamine B assay; assay type: functional; details: OVCAR-8, 48 h; method in brief: as §1

For `COc1ccc(/C=C(/C(C)=O)c2cc(OC)c(OC)c(OC)c2)cc1O`, the GI50 (SK-MEL-2) was 513 nM, the TGI (SK-MEL-2; read-out: pTGI) was > 100000 nM and the GI50 (SN12C) was 776 nM. The TGI (SN12C; read-out: pTGI) was > 100000 nM, the GI50 (SR) was 26.3 nM and the TGI (SR; read-out: pTGI) was > 100000 nM. The Activity (Mus musculus [1]) was “Non-toxic”, the GI50 (UACC-257) was 186 nM and the TGI (UACC-257; read-out: pTGI) was > 100000 nM. It also gave a GI50 (BT-549) of 427 nM, a TGI (BT-549; read-out: pTGI (converted)) of 14100 nM and a Ratio [2] of 10. For the same molecule, the Activity (Mus musculus [3]) was “Non-toxic”, the pIC50 (L1210) was 6.35 and the GI50 (SNB-19) was 676 nM. For the same molecule, the TGI (SNB-19; read-out: pTGI) was > 100000 nM, the GI50 (M14) was 209 nM and the TGI (M14; read-out: pTGI) was > 100000 nM. For the same molecule, the pIC50 (B16) was 5.46, the GI50 (NCI-H226) was 1000 nM and the TGI (NCI-H226; read-out: pTGI) was > 100000 nM. For the same molecule, the GI50 (DU-145) was 257 nM, the TGI (DU-145; read-out: pTGI (converted)) was 813 nM and the GI50 (SNB-75) was 257 nM. The TGI (SNB-75; read-out: pTGI) was > 100000 nM, the GI50 (SK-MEL-28) was 100000 nM and the TGI (SK-MEL-28; read-out: pTGI) was > 100000 nM. The GI50 (HT-29) was 3630 nM, the TGI (HT-29; read-out: pTGI (converted)) was 15500 nM and the GI50 (SF-295) was 263 nM. For the same molecule, the TGI (SF-295; read-out: pTGI (converted)) was 1050 nM, the GI50 (COLO 205) was 10700 nM and the TGI (COLO 205; read-out: pTGI (converted)) was 37200 nM. The GI50 (K562) was 40.7 nM, the TGI (K562; read-out: pTGI) was > 100000 nM and the GI50 [4] was 661 nM. The TGI ([4]; read-out: pTGI) was > 100000 nM, the GI50 (LOX IMVI) was 417 nM and the TGI (LOX IMVI; read-out: pTGI) was > 100000 nM. For the same molecule, the GI50 (MCF7) was 195 nM, the TGI (MCF7; read-out: pTGI) was > 100000 nM and the GI50 [5] was 110 nM. For the same molecule, the GI50 (HOP-92) was 3310 nM, the TGI (HOP-92; read-out: pTGI) was > 100000 nM and the GI50 (OVCAR-5) was 4270 nM. For the same molecule, the TGI (OVCAR-5; read-out: pTGI) was > 100000 nM, the GI50 (MDA-MB-435) was 25.7 nM and the TGI (MDA-MB-435; read-out: pTGI (converted)) was 75.9 nM. It also gave a GI50 (HL-60(TB)) of 37.1 nM, a GI50 [6] of 89.1 nM and a TGI ([6]; read-out: pTGI (converted)) of 74100 nM. For the same molecule, the GI50 (RXF 393) was 219 nM, the GI50 (HCT-116) was 331 nM and the TGI (HCT-116; read-out: pTGI) was > 100000 nM. The GI50 (MDA-MB-468) was 170 nM, the TGI (MDA-MB-468; read-out: pTGI (converted)) was 550 nM and the GI50 (EKVX) was 5250 nM. For the same molecule, the TGI (EKVX; read-out: pTGI) was > 100000 nM, the GI50 (HOP-62) was 589 nM and the TGI (HOP-62; read-out: pTGI) was > 100000 nM. The GI50 (OVCAR-8) was 372 nM and the TGI (OVCAR-8; read-out: pTGI) was > 100000 nM.
